Experimental data: ChEMBL document CHEMBL3603782, “Antimalarial benzoheterocyclic 4-aminoquinolines: Structure-activity relationship, in vivo evaluation, mechanistic and bioactivation studies” (Bioorg Med Chem, 2015); call rule not given here

Assays:
CHO = assay: Cytotoxicity against CHO cells by MTT assay; type: cell-based; conditions: Cricetulus griseus
How it was run: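 CHO cells, MTT assay. Stocks 20 mg/mL in DMSO, diluted in complete medium; undissolved samples tested as suspensions. Emetine served as reference (10-fold dilutions, 6 concentrations, lowest 0.001 µg/mL). IC50 derived from full dose–response curves by non-linear fitting.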

[1] = Lipophilicity, log P of the compound; type: physicochemical; conditions: octanol/water
Plasmodium falciparum [2] = assay: Antiplasmodial activity against chloroquine-sensitive Plasmodium falciparum NF54 infected in human erythrocytes after 48 hrs by [3H]-hypoxanthine incorporation assay; type: functional, organism-based
How it was run: (§1)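 Modified [3H]-hypoxanthine incorporation assay against P. falciparum NF54 (sensitive) and K1 (multidrug-resistant). Values are means of ≥2 or ≥3 independent experiments. The resistance index is the K1 IC50 divided by the NF54 IC50.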

Plasmodium falciparum [3] = assay: Resistance index, ratio of IC50 for multidrug-resistant Plasmodium falciparum K1 to IC50 for chloroquine-sensitive Plasmodium falciparum NF54; type: functional; how it was run: as §1
[4] = Inhibition of beta haematin formation after 5 to 6 hrs by pyridine-ferrichrome method; type: physicochemical
How it was run: (§2)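 Modified β-haematin inhibition assay. Compounds from DMSO stocks, 0–1000 µM final, in duplicate. NP-40 added (30.55 µM). Haematin suspension added to give 0.5 M acetate pH 4.8 and 100 µM haematin, then incubated 5–6 h at 37 °C. Free haeme detected with pyridine/H2O/acetone/0.2 M HEPES pH 7.4 reagent (final pyridine ~5% v/v) plus acetone, and absorbance read.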

Plasmodium falciparum [5] = assay: Antiplasmodial activity against multidrug-resistant Plasmodium falciparum K1 infected in human erythrocytes after 48 hrs by [3H]-hypoxanthine incorporation assay; type: functional, organism-based; how it was run: as §1
Plasmodium falciparum [6] = assay: Resistance index, ratio of IC50 for multidrug-resistant Plasmodium falciparum K1 to IC50 for Plasmodium falciparum W2; type: functional
[7] = Inhibition of beta haematin formation at 1000 uM after 5 to 6 hrs by pyridine-ferrichrome method; type: physicochemical; how it was run: as §2
[8] = Metabolic stability in BALB/c mouse liver microsomes assessed as compound remaining at […] after 30 mins by HPLC-MS/MS analysis in presence of NADPH; type: ADME; conditions: read-out: Stability
[9] = Metabolic stability in human liver microsomes assessed as compound remaining at […] after 30 mins by HPLC-MS/MS analysis in presence of NADPH; type: ADME; conditions: read-out: Stability
[10] = Selectivity index, ratio of IC50 for CHO cells to IC50 for chloroquine-sensitive Plasmodium falciparum NF54; type: toxicity, cell-based; conditions: hamster, read-out: Ratio IC50

Clc1ccc2c(Nc3ccc4oc(NCCc5ccccn5)nc4c3)ccnc2c1
IC50 (CHO): > 240 µM
logP [1]: 4.42
IC50 (Plasmodium falciparum [2]): 0.402 µM
Ratio IC50 (Plasmodium falciparum [3]): 2.12
IC50 [4]: 63 µM
IC50 (Plasmodium falciparum [5]): 0.851 µM

CCN(CC)CCNc1nc2cc(Nc3ccnc4cc(Cl)ccc34)ccc2[nH]1
Ratio IC50 (Plasmodium falciparum [6]): 4.14

O=[N+]([O-])c1ccc2oc(NCc3ccccn3)nc2c1
IC50 (Plasmodium falciparum [2]): > 20 µM
inhibition (INH) [7]: Not Active
IC50 (Plasmodium falciparum [5]): > 20 µM

CCN(CC)c1nc2cc([N+](=O)[O-])ccc2o1
IC50 (Plasmodium falciparum [2]): > 20 µM
inhibition (INH) [7]: Not Active
IC50 (Plasmodium falciparum [5]): > 20 µM

Clc1cccc(N2CCN(c3nc4cc(Nc5ccnc6cc(Cl)ccc56)ccc4o3)CC2)c1
IC50 (CHO): 172 µM
remaining at 0.5 h [8]: > 99%
logP [1]: 6.57
IC50 (Plasmodium falciparum [2]): 0.202 µM
remaining at 0.5 h [9]: 36%
selectivity ratio [10]: 852
Ratio IC50 (Plasmodium falciparum [3]): 2.04
IC50 [4]: 24.7 µM
IC50 (Plasmodium falciparum [5]): 0.412 µM

CCN(CC)CCNc1nc2cc(Nc3ccnc4cc(Cl)ccc34)ccc2o1
IC50 (CHO): 11.5 µM
remaining at 0.5 h [8]: 74%
IC50 (Plasmodium falciparum [2]): 0.011 µM
remaining at 0.5 h [9]: 78%
selectivity ratio [10]: 1040
Ratio IC50 (Plasmodium falciparum [3]): 3.82
IC50 [4]: 244 µM
IC50 (Plasmodium falciparum [5]): 0.042 µM

O=[N+]([O-])c1ccc2oc(NCCN3CCCC3)nc2c1
IC50 (Plasmodium falciparum [2]): 1.64 µM
inhibition (INH) [7]: Not Active
IC50 (Plasmodium falciparum [5]): 2.93 µM

Clc1ccc2c(Nc3ccc4oc(NCCN5CCOCC5)nc4c3)ccnc2c1
IC50 (CHO): 124 µM
IC50 (Plasmodium falciparum [2]): 0.108 µM
selectivity ratio [10]: 1150
Ratio IC50 (Plasmodium falciparum [3]): 1.83
IC50 [4]: 80 µM
IC50 (Plasmodium falciparum [5]): 0.198 µM

Clc1ccc2c(Nc3ccc4oc(NCCCN5CCOCC5)nc4c3)ccnc2c1
IC50 (CHO): 13.7 µM
remaining at 0.5 h [8]: 26%
logP [1]: 3.09
IC50 (Plasmodium falciparum [2]): 0.039 µM
remaining at 0.5 h [9]: 27%
selectivity ratio [10]: 351
Ratio IC50 (Plasmodium falciparum [3]): 2.05
IC50 [4]: 80.1 µM
IC50 (Plasmodium falciparum [5]): 0.08 µM

CN(C)Cc1nc2cc(Nc3ccnc4cc(Cl)ccc34)ccc2o1
IC50 (Plasmodium falciparum [2]): 0.213 µM
Ratio IC50 (Plasmodium falciparum [3]): 1.93
IC50 (Plasmodium falciparum [5]): 0.411 µM

O=[N+]([O-])c1ccc2oc(N3CCN(c4ccccc4)CC3)nc2c1
IC50 (Plasmodium falciparum [2]): > 20 µM
inhibition (INH) [7]: Not Active
IC50 (Plasmodium falciparum [5]): > 20 µM

CN1CCN(c2nc3cc([N+](=O)[O-])ccc3o2)CC1
IC50 (Plasmodium falciparum [2]): > 20 µM
inhibition (INH) [7]: Not Active
IC50 (Plasmodium falciparum [5]): > 20 µM

Clc1ccc2c(Nc3ccc(NCCN4CCOCC4)nc3)ccnc2c1
Ratio IC50 (Plasmodium falciparum [6]): 1.78

Clc1ccc2c(Nc3ccc4oc(NCc5ccncc5)nc4c3)ccnc2c1
IC50 (CHO): > 240 µM
logP [1]: 4.55
IC50 (Plasmodium falciparum [2]): 0.63 µM
Ratio IC50 (Plasmodium falciparum [3]): 2.47
IC50 [4]: 93 µM
IC50 (Plasmodium falciparum [5]): 1.55 µM

CN(C)CCCNc1nc2cc(Nc3ccnc4cc(Cl)ccc34)ccc2o1
IC50 (CHO): 12.6 µM
remaining at 0.5 h [8]: 44%
logP [1]: 3.44
IC50 (Plasmodium falciparum [2]): 0.019 µM
remaining at 0.5 h [9]: 78%
selectivity ratio [10]: 665
Ratio IC50 (Plasmodium falciparum [3]): 7.84
IC50 [4]: 174 µM
IC50 (Plasmodium falciparum [5]): 0.149 µM

Clc1ccc2c(Nc3ccc4sc(NCCN5CCCC5)nc4c3)ccnc2c1
Ratio IC50 (Plasmodium falciparum [6]): 1.17

Clc1ccc2c(Nc3ccc4oc(NCc5cccnc5)nc4c3)ccnc2c1
IC50 (CHO): 164 µM
logP [1]: 4.68
IC50 (Plasmodium falciparum [2]): 0.309 µM
selectivity ratio [10]: 532
Ratio IC50 (Plasmodium falciparum [3]): 2.28
IC50 [4]: 100 µM
IC50 (Plasmodium falciparum [5]): 0.704 µM

COCCc1nc2cc(Nc3ccnc4cc(Cl)ccc34)ccc2o1
logP [1]: 3.11
IC50 (Plasmodium falciparum [2]): 1.09 µM
Ratio IC50 (Plasmodium falciparum [3]): 1.93
IC50 (Plasmodium falciparum [5]): 2.11 µM

CN1CCN(Nc2nc3cc(Nc4ccnc5cc(Cl)ccc45)ccc3o2)CC1
IC50 (CHO): 122 µM
logP [1]: 2.6
IC50 (Plasmodium falciparum [2]): 0.144 µM
selectivity ratio [10]: 849
Ratio IC50 (Plasmodium falciparum [3]): 1.67
IC50 [4]: 73.3 µM
IC50 (Plasmodium falciparum [5]): 0.24 µM
